These results are taken from ChEMBL document CHEMBL3286371, “wALADin benzimidazoles differentially modulate the function of porphobilinogen synthase orthologs” (J Med Chem, 2014).

For assay [1], the target named is Delta-aminolevulinic acid dehydratase (Pseudomonas aeruginosa (strain ATCC 15692 / PAO1 / 1C / PRS 101 / LMG12228)) (UniProt Q59643). Description: Inhibition of Pseudomonas aeruginosa PAO1 recombinant PBGS using 0.2 mM 5-ALA as substrate at 10 to 10000 uM at pH 7.5 by buffer scan assay in presence of 1 mM MgCl2.
Chain of Delta-aminolevulinic acid dehydratase (Pseudomonas aeruginosa (strain ATCC 15692 / PAO1 / 1C / PRS 101 / LMG12228)) (Q59643 whole entry): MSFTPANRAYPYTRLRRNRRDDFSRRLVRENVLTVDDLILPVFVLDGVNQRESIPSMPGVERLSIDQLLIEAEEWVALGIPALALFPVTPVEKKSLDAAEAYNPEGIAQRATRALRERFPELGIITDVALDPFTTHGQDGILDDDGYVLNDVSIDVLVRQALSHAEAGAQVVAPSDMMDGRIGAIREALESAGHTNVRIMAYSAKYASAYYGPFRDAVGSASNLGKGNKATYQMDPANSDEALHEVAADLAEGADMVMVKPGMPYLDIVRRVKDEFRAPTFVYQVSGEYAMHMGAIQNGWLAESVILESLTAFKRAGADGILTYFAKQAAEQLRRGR
Assay [2] has as its target Delta-aminolevulinic acid dehydratase (Yersinia enterocolitica W22703) (UniProt F4MUJ9). Briefly: Stimulation of Yersinia enterocolitica recombinant PBGS expressed in Escherichia coli using 5-ALA as substrate relative to control. The gist of the method: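 Y. enterocolitica PBGS, expressed in E. coli from pET3, at 150 nM subunit in 100 mM BTP-HCl pH 8.0 with 1 mM MgCl2, 5 mM DTT, 100 mM KCl and 0.2 mM 5-ALA, 10 min at 36 °C. Porphobilinogen read with Ehrlich's reagent. Activity normalized to 6.7% DMSO control as 100%. EC50 from variable-slope agonist fit.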

The target of assay [3] is Delta-aminolevulinic acid dehydratase (Pseudomonas aeruginosa (strain ATCC 15692 / PAO1 / 1C / PRS 101 / LMG12228), UniProt Q59643). Description: Stimulation of Pseudomonas aeruginosa PAO1 recombinant PBGS using 5-ALA as substrate. In outline: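 His-tagged PaPBGS at 150 nM subunit in 100 mM Tris-HCl pH 8.0 with 1 mM MgCl2, 100 mM KCl and 0.2 mM 5-ALA, 10 min at 36 °C, with turnover at most 30%. Porphobilinogen read with Ehrlich's reagent. Activity normalized to 6.7% DMSO control as 100%. EC50 from variable-slope agonist fit.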
Chain of Delta-aminolevulinic acid dehydratase (Q59643 whole entry): as above

In assay [4] the target is Delta-aminolevulinic acid dehydratase (Pseudomonas aeruginosa (strain ATCC 15692 / PAO1 / 1C / PRS 101 / LMG12228)) (UniProt Q59643). Briefly: Inhibition of Pseudomonas aeruginosa PAO1 recombinant PBGS using 0.2 mM 5-ALA as substrate assessed as reduction in Vmax at 50 to 200 uM at pH 7.5 by Michaelis-Menten plot analysis in presence of MgCl2. In outline:
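PaPBGS under "standard inhibitory" conditions (100 mM Tris-HCl pH 7.5, 1 mM MgCl2, no KCl). 5-ALA varied for substrate-response curves at several wALADin1 levels; KM and VMAX derived from the fits. Incubation at 36 °C.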

Assay [5] addresses T1, Delta-aminolevulinic acid dehydratase (Escherichia coli (strain K12)) (UniProt P0ACB2).
T1 sequence (whole entry): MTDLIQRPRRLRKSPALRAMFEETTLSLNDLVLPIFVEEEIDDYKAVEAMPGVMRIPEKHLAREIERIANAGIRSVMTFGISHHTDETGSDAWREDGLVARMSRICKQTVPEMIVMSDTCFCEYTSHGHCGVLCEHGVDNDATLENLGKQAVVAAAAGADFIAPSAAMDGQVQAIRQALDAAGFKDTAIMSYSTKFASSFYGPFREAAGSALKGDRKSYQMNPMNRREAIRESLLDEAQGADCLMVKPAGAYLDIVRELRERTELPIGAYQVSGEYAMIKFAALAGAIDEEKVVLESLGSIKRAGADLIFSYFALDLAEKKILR
Description: Stimulation of Escherichia coli recombinant PBGS using 5-ALA as substrate relative to control. The gist of the method:
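E. coli PBGS at 200 nM subunit in 100 mM BTP-HCl pH 8.1 with 1 mM MgCl2, 10 μM ZnCl2, 5 mM DTT and 0.2 mM 5-ALA, 10 min at 36 °C. Porphobilinogen detected with Ehrlich's reagent. EC50 by log(agonist) vs response variable-slope fit.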

Assay [6] concerns the target T2, Delta-aminolevulinic acid dehydratase (Wolbachia sp. subsp. Brugia malayi (strain TRS)) (UniProt Q5GSR3).
T2 sequence (whole entry): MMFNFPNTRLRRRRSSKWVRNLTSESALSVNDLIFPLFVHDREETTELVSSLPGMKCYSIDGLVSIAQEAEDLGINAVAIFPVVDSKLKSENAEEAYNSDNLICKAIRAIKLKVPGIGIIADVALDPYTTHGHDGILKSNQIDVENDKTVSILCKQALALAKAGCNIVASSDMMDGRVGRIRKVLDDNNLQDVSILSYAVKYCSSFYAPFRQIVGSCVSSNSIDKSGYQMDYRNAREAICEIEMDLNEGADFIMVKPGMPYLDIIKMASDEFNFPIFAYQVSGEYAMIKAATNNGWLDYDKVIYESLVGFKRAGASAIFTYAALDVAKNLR
The note with it: 25 to 2500 uM.

Assay [7] addresses T2, Delta-aminolevulinic acid dehydratase (Wolbachia sp. subsp. Brugia malayi (strain TRS)). The note with it: 25 to 2500 uM. This is another data set of the same source.
Assay [8] concerns the target Delta-aminolevulinic acid dehydratase (Pseudomonas aeruginosa (strain ATCC 15692 / PAO1 / 1C / PRS 101 / LMG12228)) (UniProt Q59643). Description: Stimulation of Pseudomonas aeruginosa PAO1 recombinant PBGS using 5-ALA as substrate at 10 to 1000 uM at pH 8 in presence of 0.1 to 10000 uM MgCl2.
Assay [9] has as its target T1, Delta-aminolevulinic acid dehydratase (Escherichia coli (strain K12)). Briefly: Stimulation of Escherichia coli recombinant PBGS assessed as reduction in Mg2+-induced conversion of dimer to octamer at 8 to 2000 uM by nondenaturing PAGE analysis. In outline:
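EcPBGS (3 μg) preincubated 20 min at 37 °C in BTP pH 8.1 buffer with varied Mg2+, Zn2+ and wALADin1. Run on 7.5% nondenaturing PAGE; Coomassie stain plus in-gel activity with 500 μM 5-ALA and Ehrlich's reagent.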

The nature of assay [10]: Stimulation of Toxoplasma gondii recombinant PBGS using 5-ALA as substrate. In outline:
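T. gondii PBGS, expressed from pET-21b in BL21 E. coli and purified, at 250 nM subunit in 100 mM Tris-HCl pH 8.0 with 1 mM MgCl2, 5 mM DTT and 0.2 mM 5-ALA, 20 min at 36 °C. Porphobilinogen detected with Ehrlich's reagent. Activity normalized to 6.7% DMSO control. EC50 by variable-slope agonist fit.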

The target of assay [11] is Delta-aminolevulinic acid dehydratase (Pseudomonas aeruginosa (strain ATCC 15692 / PAO1 / 1C / PRS 101 / LMG12228)) (UniProt Q59643). Description: Stimulation of Pseudomonas aeruginosa PAO1 recombinant PBGS using 5 mM 5-ALA as substrate at 50 to 200 uM at pH 8 by buffer scan assay in presence of KCl.
The target is the same in assay [12]. Description: Stimulation of Pseudomonas aeruginosa PAO1 recombinant PBGS using 5 mM 5-ALA as substrate assessed as effect on Km at 50 to 200 uM at pH 8 by Michaelis-Menten plot analysis in presence of MgCl2. The gist of the method: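 Mg2+ or substrate response curves recorded with and without wALADin1; VMAX, KM and Mg2+ affinity derived from the fits.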

The target in assay [13] is Delta-aminolevulinic acid dehydratase (Yersinia enterocolitica W22703) (UniProt F4MUJ9). Description: Stimulation of Yersinia enterocolitica recombinant PBGS expressed in Escherichia coli using 5-ALA as substrate at 10 to 1000 uM at pH 8 in presence of MgCl2 and KCl.
Chain of Delta-aminolevulinic acid dehydratase (Yersinia enterocolitica W22703) (F4MUJ9 as listed by the source): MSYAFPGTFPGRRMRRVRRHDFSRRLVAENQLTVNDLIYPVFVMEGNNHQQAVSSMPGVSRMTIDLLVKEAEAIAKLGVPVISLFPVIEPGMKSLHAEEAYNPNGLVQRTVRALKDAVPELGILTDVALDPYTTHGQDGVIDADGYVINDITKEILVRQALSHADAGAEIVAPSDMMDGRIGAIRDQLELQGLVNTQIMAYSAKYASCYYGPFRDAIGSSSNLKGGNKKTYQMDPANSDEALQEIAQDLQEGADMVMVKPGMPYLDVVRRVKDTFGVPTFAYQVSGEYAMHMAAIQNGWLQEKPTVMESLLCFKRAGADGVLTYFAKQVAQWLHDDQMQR
The target of assay [14] is Delta-aminolevulinic acid dehydratase (Pseudomonas aeruginosa (strain ATCC 15692 / PAO1 / 1C / PRS 101 / LMG12228)) (UniProt Q59643). Description: Activation of Pseudomonas aeruginosa PAO1 recombinant PBGS using 0.2 mM 5-ALA as substrate at 10 to 10000 uM at pH 7.5 by buffer scan assay in presence of 10 mM MgCl2.
In assay [15] the target is T2, Delta-aminolevulinic acid dehydratase (Wolbachia sp. subsp. Brugia malayi (strain TRS)). The note with it: 25 to 2500 uM. The source holds these as a separate data set.

Each structure is given as a SMILES string. Activity calls are given as the source filed them. The calls are words filed in the database; no cut-off is given here.

For `O=C(O)c1ccc2c(c1)nc(CCNC(=O)c1cccs1)n2Cc1cccc(C(F)(F)F)c1`, the inhibition result in [1], in assay [4] and in assay [15] was “Active” each time. Besides, the figures for the Smax in assay [2] and in assay [5] were 152% and 120%, respectively. In addition, the EC50 in assay [3] came out at 69 µM; in [10], 95 µM. In addition, the inhibition entry in [6] and in assay [7] was “inactive” each time. Also, the result in assay [8], in [9], in assay [11], in assay [13] and in assay [14] was Active. Moreover, the outcome in [12] was inactive.
